Assay results taken from ChEMBL document CHEMBL1765057, “Pyrazolo[4,3-d]pyrimidine bioisostere of roscovitine: evaluation of a novel selective inhibitor of cyclin-dependent kinases with antiproliferative activity” (J Med Chem, 2011).
Calls of active or inactive are those of the source. The calls are words filed in the database; no cut-off is given here.

What was measured:
[1] = molecular target: Cyclin-dependent kinase 2/cyclin E1 (Homo sapiens, UniProt P24941); assay: Inhibition of human recombinant CDK2/cyclin E; type: protein-complex assay
[2] = molecular target: Cyclin-dependent kinase 5/CDK5 activator 1 (Homo sapiens, UniProt Q00535); assay: Inhibition of human recombinant CDK5/p35; type: protein-complex assay
[3] = molecular target: Cyclin-dependent kinase 7/ cyclin H (Homo sapiens, UniProt P50613); assay: Inhibition of human recombinant CDK7/cyclin H/MAT1; type: protein-complex assay
CDK9/cyclin T1 = CDK9/cyclin T1 (Homo sapiens, UniProt P50750); assay: Inhibition of human recombinant CDK9/cyclin T1; type: protein-complex assay
[4] = molecular target: Cyclin-dependent kinase 7/ cyclin H (Homo sapiens) (UniProt P51946+P50613); assay: Inhibition of human recombinant CDK7/cyclin H/MAT1 at 10 uM; type: protein-complex assay
[5] = molecular target: CDK9/cyclin T1 (Homo sapiens) (UniProt O60563+P50750); assay: Inhibition of human recombinant CDK9/cyclin T1 at 10 uM; type: protein-complex assay
[6] = molecular target: Casein kinase I isoform alpha (Homo sapiens) (UniProt P48729); assay: Inhibition of human recombinant CK1 at 10 uM
[7] = molecular target: Casein kinase II (Homo sapiens) (UniProt P67870+P68400+P19784); assay: Inhibition of human recombinant CK2 at 10 uM; type: protein-complex assay
[8] = molecular target: Glycogen synthase kinase-3 alpha (Homo sapiens) (UniProt P49840); assay: Inhibition of human recombinant GSK3A at 10 uM
[9] = molecular target: Glycogen synthase kinase-3 beta (Homo sapiens) (UniProt P49841); assay: Inhibition of human recombinant GSK3B at 10 uM
[10] = molecular target: Dual specificity mitogen-activated protein kinase kinase 1 (Homo sapiens) (UniProt Q02750); assay: Inhibition of human recombinant MEK1 at 10 uM
[11] = molecular target: MAP kinase-activated protein kinase 5 (Homo sapiens) (UniProt Q8IW41); assay: Inhibition of human recombinant PRAK at 10 uM
[12] = molecular target: Ribosomal protein S6 kinase alpha-5 (Homo sapiens) (UniProt O75582); assay: Inhibition of human recombinant MSK1 at 10 uM
[13] = molecular target: T1, Retinoblastoma-associated protein (Homo sapiens) (UniProt P06400); assay: Inhibition of retinoblastoma protein in human HT-29 cells assessed as reduction of cyclin A level at 2.5 to 40 uM after 24 hrs by immunoblotting; type: cell-based
T1 sequence (whole entry): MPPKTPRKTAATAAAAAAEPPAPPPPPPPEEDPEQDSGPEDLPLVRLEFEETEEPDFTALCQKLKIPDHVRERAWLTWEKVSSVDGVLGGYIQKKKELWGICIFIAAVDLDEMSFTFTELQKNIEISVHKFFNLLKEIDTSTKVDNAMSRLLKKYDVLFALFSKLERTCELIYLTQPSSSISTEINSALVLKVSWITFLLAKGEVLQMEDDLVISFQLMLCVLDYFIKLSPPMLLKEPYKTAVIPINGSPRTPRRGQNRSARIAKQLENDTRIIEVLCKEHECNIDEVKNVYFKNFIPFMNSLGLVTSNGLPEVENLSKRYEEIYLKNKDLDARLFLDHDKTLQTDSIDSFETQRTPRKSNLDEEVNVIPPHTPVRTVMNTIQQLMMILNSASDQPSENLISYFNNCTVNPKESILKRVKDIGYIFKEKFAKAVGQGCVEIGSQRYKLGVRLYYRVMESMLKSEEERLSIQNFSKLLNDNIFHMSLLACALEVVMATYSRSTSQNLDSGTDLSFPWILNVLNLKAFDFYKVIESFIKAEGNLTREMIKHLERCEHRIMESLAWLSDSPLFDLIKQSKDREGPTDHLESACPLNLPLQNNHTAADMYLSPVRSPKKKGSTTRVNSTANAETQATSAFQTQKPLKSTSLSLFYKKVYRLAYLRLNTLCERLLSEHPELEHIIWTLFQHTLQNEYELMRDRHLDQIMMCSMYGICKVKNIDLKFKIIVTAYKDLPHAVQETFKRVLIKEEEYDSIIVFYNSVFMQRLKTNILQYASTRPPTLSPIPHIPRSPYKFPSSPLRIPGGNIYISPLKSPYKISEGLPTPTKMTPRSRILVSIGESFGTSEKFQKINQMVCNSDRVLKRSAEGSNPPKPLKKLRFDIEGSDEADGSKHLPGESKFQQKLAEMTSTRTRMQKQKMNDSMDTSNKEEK

[14] = molecular target: T1, Retinoblastoma-associated protein (Homo sapiens); assay: Inhibition of retinoblastoma protein in human HT-29 cells assessed as reduction of CDK4 level at 2.5 to 40 uM after 24 hrs by immunoblotting; type: cell-based
MCF7 [15] = assay: Cell cycle arrest in human MCF7 cells assessed as accumulation at G2/M phase after 24 hrs using propidium iodide and BrdU staining by flow cytometry; type: functional, cell-based
Outline: (§1)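 Subconfluent MCF-7 cells were treated for 24 h at a range of concentrations. They were pulse-labelled with 10 μM BrdU for 30 min at 37 °C, then trypsinized and fixed in ice-cold 70% ethanol. DNA was denatured in 2 M HCl and neutralized with borate. Cells were stained with fluorescein anti-BrdU and with propidium iodide plus RNase A, then analysed by flow cytometry at 488 nm.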

RPMI-8226 [16] = assay: Cell cycle arrest in human RPMI8226 cells assessed as accumulation at G2/M phase after 24 hrs using propidium iodide and BrdU staining by flow cytometry; type: functional, cell-based
Outline: (§2)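 Asynchronously growing RPMI-8226 multiple myeloma cells were exposed for 24 h. Cells were double-stained with propidium iodide and BrdU and analysed by flow cytometry for G1, S, G2/M and BrdU-positive fractions. The subG1 population was taken as indicative of apoptosis.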

MCF7 [17] = assay: Cell cycle arrest in human MCF7 cells assessed as decrease in S phase cell population after 24 hrs using propidium iodide and BrdU staining by flow cytometry; type: functional, cell-based; outline: as §1
RPMI-8226 [18] = assay: Cell cycle arrest in human RPMI8226 cells assessed as decrease in S phase cell population after 24 hrs using propidium iodide and BrdU staining by flow cytometry; type: functional, cell-based; outline: as §2
MCF7 [19] = assay: Cell cycle arrest in human MCF7 cells assessed as reduction of actively replicating DNA level at 80 uM after 24 hrs using propidium iodide and BrdU staining by flow cytometry; type: functional, cell-based; outline: as §1
RPMI-8226 [20] = assay: Cell cycle arrest in human RPMI8226 cells assessed as reduction of actively replicating DNA level at 80 uM after 24 hrs using propidium iodide and BrdU staining by flow cytometry; type: functional, cell-based; outline: as §2
MCF7 [21] = assay: Cell cycle arrest in human MCF7 cells assessed as accumulation at sub-G1 phase after 24 hrs using propidium iodide and BrdU staining by flow cytometry; type: functional, cell-based; outline: as §1
RPMI-8226 [22] = assay: Cell cycle arrest in human RPMI8226 cells assessed as accumulation at sub-G1 phase after 24 hrs using propidium iodide and BrdU staining by flow cytometry; type: functional, cell-based; outline: as §2
[23] = molecular target: Cellular tumor antigen p53 (Homo sapiens) (UniProt P04637); assay: Induction of p53-dependent transcriptional activity in human MCF7 cells assessed as increase of p21 WAF1 level at 20 uM after 24 hrs by immunofluorescence assay; type: cell-based
U2OS [24] = details: Homo sapiens, 10 uM
U2OS [25] = assay: Reduction of homologous recombination in human DR-U2OS-GFP cells expressing I-SceI nuclease at 0.1 uM after 56 hrs […] relative to control; type: functional

MAP kinase-activated protein kinase 5 (Homo sapiens), sequence (Q8IW41 whole entry): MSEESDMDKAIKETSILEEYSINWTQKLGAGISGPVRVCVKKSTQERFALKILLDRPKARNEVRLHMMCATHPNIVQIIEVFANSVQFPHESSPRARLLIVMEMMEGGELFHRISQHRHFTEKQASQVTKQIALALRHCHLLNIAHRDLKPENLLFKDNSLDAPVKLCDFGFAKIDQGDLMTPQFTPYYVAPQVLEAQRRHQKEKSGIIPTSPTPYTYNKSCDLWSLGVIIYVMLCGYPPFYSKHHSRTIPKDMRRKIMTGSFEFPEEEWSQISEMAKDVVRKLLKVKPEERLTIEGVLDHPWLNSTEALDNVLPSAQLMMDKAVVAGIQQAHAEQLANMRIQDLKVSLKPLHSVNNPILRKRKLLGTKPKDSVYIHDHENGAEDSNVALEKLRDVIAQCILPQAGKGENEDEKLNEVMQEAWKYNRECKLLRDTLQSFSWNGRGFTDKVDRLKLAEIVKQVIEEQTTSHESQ
CDK9/cyclin T1, sequence (O60563 whole entry): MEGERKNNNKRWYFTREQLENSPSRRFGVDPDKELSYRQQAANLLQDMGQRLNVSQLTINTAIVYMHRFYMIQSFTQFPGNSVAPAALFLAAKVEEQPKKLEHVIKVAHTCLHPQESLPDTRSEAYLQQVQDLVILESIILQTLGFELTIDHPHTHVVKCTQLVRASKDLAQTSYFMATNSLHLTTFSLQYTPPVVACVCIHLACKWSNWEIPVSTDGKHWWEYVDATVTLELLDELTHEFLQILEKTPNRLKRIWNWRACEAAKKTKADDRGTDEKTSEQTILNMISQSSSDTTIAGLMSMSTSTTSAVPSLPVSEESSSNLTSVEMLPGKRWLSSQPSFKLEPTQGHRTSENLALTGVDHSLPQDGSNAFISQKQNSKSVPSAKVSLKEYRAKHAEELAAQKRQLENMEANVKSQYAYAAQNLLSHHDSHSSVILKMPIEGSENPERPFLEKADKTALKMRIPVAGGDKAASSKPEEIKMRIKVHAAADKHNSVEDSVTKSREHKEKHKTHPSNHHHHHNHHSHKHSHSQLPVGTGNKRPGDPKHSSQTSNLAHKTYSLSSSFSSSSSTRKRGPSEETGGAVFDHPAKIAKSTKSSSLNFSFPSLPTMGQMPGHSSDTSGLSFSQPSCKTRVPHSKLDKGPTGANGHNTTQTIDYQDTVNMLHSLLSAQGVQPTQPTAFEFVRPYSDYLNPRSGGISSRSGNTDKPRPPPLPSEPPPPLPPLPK
CDK9/cyclin T1, sequence (P50750 whole entry): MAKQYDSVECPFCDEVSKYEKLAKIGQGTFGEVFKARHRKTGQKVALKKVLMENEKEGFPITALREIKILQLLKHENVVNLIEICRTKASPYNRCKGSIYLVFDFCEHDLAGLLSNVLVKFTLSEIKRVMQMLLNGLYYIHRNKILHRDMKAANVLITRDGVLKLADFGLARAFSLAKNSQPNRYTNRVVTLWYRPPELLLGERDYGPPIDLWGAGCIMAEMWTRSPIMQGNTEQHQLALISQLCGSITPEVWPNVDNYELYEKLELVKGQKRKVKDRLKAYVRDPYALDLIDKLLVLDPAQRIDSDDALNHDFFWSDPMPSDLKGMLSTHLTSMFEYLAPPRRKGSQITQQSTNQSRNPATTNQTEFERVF
Casein kinase I isoform alpha (Homo sapiens), sequence (P48729 2-337 limits assumed): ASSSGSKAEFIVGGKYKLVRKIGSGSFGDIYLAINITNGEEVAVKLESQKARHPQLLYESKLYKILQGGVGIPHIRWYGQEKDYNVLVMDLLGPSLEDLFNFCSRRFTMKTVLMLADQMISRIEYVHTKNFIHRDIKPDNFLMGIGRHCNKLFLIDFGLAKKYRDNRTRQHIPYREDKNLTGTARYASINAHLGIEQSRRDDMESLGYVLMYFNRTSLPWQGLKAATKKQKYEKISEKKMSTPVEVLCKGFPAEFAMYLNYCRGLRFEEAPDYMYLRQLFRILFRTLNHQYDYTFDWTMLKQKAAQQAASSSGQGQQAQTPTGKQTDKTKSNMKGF
Dual specificity mitogen-activated protein kinase kinase 1 (Homo sapiens), sequence (Q02750 whole entry): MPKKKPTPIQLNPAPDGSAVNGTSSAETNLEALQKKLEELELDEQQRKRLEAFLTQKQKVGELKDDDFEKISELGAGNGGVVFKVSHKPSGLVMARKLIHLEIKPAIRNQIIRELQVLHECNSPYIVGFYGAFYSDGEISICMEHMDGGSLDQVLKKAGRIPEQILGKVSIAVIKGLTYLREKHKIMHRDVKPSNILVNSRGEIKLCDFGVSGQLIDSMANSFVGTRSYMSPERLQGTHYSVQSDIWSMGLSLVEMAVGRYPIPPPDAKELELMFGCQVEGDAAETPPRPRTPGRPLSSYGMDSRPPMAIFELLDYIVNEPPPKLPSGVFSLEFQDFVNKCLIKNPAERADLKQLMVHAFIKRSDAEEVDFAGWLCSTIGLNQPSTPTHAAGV
Cyclin-dependent kinase 5/CDK5 activator 1, sequence (Q00535 whole entry): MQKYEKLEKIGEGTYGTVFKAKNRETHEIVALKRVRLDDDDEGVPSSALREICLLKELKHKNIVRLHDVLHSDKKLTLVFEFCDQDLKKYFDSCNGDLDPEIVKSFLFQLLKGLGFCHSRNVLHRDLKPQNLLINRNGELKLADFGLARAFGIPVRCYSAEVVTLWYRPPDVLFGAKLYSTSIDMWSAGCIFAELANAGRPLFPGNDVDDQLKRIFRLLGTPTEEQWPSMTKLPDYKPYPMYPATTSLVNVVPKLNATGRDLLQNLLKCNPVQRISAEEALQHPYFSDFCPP
Cyclin-dependent kinase 5/CDK5 activator 1, sequence (Q15078 whole entry, further chain): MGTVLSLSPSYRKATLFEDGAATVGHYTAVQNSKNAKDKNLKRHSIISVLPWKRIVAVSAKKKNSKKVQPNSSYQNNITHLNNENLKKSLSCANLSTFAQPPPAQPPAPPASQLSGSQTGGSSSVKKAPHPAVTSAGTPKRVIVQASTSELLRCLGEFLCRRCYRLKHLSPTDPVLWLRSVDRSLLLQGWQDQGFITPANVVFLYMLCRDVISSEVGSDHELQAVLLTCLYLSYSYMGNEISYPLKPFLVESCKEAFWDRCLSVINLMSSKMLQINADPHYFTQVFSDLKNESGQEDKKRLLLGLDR
Glycogen synthase kinase-3 beta (Homo sapiens), sequence (P49841 whole entry, looked up): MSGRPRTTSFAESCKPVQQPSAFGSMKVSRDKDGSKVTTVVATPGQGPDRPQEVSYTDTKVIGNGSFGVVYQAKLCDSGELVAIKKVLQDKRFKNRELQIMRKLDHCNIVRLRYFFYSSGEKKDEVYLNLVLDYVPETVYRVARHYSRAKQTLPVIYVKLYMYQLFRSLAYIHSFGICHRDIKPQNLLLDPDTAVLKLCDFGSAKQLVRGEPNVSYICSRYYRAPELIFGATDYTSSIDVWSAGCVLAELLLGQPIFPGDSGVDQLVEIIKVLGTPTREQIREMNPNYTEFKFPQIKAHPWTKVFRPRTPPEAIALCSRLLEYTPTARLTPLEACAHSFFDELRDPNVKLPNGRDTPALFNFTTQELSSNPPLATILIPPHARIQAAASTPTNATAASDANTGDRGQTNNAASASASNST
Glycogen synthase kinase-3 alpha (Homo sapiens), sequence (P49840 2-483 limits assumed): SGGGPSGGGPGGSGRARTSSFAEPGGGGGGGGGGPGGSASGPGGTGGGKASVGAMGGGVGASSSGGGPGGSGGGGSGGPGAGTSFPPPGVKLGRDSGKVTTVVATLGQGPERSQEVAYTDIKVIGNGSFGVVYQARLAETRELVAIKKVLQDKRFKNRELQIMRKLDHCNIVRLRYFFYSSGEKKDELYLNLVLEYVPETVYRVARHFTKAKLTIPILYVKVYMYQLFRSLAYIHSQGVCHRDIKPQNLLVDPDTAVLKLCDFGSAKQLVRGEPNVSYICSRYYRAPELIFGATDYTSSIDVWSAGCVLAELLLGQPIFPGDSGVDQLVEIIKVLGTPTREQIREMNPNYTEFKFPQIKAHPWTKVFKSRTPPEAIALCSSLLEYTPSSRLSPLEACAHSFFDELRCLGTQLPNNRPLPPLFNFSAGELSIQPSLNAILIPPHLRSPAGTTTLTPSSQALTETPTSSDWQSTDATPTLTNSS
Cyclin-dependent kinase 7/ cyclin H, sequence (P51946 whole entry): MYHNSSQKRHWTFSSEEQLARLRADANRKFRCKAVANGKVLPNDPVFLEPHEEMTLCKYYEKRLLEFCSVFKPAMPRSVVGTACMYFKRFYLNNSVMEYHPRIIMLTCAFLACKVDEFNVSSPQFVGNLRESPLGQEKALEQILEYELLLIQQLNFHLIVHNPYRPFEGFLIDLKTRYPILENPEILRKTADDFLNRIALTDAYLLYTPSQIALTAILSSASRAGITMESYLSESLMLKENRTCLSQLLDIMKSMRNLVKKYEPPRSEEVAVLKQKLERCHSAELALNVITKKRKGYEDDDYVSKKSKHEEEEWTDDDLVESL
Cyclin-dependent kinase 7/ cyclin H, sequence (P50613 whole entry): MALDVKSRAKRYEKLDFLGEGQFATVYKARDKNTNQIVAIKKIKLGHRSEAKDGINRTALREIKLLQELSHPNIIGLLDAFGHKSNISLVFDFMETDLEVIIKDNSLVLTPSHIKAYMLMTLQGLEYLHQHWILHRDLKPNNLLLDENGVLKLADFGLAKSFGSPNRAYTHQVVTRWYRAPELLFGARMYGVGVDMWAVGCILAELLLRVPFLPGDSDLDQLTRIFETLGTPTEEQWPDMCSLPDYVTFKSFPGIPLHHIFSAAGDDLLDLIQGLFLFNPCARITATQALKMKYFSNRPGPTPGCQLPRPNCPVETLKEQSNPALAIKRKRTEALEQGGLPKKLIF
Cellular tumor antigen p53 (Homo sapiens), sequence (P04637 whole entry, looked up): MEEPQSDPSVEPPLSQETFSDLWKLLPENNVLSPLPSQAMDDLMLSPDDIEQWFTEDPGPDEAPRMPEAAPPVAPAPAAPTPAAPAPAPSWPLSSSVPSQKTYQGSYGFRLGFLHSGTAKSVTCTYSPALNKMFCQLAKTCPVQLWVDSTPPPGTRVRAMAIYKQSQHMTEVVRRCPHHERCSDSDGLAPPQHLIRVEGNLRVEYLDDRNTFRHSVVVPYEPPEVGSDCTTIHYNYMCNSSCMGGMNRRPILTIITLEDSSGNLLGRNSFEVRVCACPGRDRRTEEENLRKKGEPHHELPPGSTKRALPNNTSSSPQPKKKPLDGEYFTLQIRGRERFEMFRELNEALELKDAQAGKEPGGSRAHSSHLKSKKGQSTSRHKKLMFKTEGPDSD

CC[C@H](CO)Nc1nc(NCc2ccccc2)c2n[nH]c(C(C)C)c2n1
IC50 [1]: 40 nM | IC50 [2]: 200 nM | IC50 [3]: 160 nM | IC50 (CDK9/cyclin T1): 1000 nM

CC[C@H](CO)Nc1nc(NCc2ccccc2)c2ncn(C(C)C)c2n1
inhibition [4]: 87% | inhibition [5]: 87% | inhibition [6]: 1% | inhibition [7]: 10% | inhibition [8]: 13% | inhibition [9]: 25% | inhibition [10]: 38% | inhibition [11]: 28% | inhibition [12]: 29% | inhibition [13]: Active | inhibition [14]: inactive | Activity (MCF7 [15]): Active | Activity (RPMI-8226 [16]): Active | Activity (MCF7 [17]): Active | Activity (RPMI-8226 [18]): Active | Activity (MCF7 [19]): Active | Activity (RPMI-8226 [20]): Active | Activity (MCF7 [21]): Active | Activity (RPMI-8226 [22]): Active | Activity [23]: Active | inhibition (U2OS [24]): inactive

CN1CC[C@H](c2c(O)cc(O)c3c(=O)cc(-c4ccccc4Cl)oc23)[C@H](O)C1 [ALVOCIDIB]
inhibition at 0.1 µM (U2OS [25]): 62%
